The sample as a whole holds a higher share of hits than the screen did.
T cruzi HTS – inhibitors of intracellular Trypanosoma cruzi, primary screen, cell-based, plate reader, single point, set 2 | intracellular Trypanosoma cruzi in host cells | actives 4.9% (n = 22,000) | activity score (inhibition), % at 5.01 µM; in the data active means activity score above about 55%; inconclusive means no clear call, values can overlap the other calls;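 further: parasites and compound incubated about four days before reading; 0% = median of neutral control wells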
A1 apoptosis 2 – A1 inhibitors via caspase activation, primary screen, cell-based, luminescence, HTS, two replicates. MEF A1-2A-BIM cells, caspase-Glo luminescence, 3 h; percent of clofoctol response, DMSO zero. AID 2465, 2010. 24,000 tested, under 10 active. caspase activation, % (test concentration not listed); in the data active means caspase activation above about 5.9%; inconclusive means no clear call, values can overlap the other calls; inactive means below about 2.2%
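system = A1-2A-BIM-expressing MEF cells | quantity = 2500 MEF cells/well | dosing = 50 nL compound per well, pinned | schedule = overnight cell settling, then 3 h compound exposure, 37 °C | signal = luminescence from DEVD-luciferin Caspase-Glo reagent, 1:1 in 50 mM HEPES, 1 h RT | read-out = Caspase-3/7 activation, seen as rise in luminescence signal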
INS-1E ATP HTS – protection of INS-1E cells from cytokine death, primary screen, ATP luminescence, single point; INS-1E cytokine-induced death, 48 h; normalised: neutral wells 0, positive control 100; protection from cytokine-induced ATP loss, % at 10 µM; actives 0.1% (n = 20,000); AID 488910, 2010;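 active means mean replicate protection from cytokine-induced ATP loss at least 50% and at least 75% of replicates each reaching 50%; inconclusive means meets only one of the two criteria, mean or replicate share; inactive means fails both the mean and replicate share criteria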
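Assay system: INS-1E rat insulinoma cells. Amount: 8000 cells per well. Medium: phenol-red-free RPMI with 5% fetal bovine serum. Reagent: IL-1β, TNF-α and IFN-γ cytokine mix. Doses: one compound concentration, pin transfer. Schedule: 48 h co-treatment, 10 min post-lysis read. Detection: CellTiter-Glo luminescence measuring cellular ATP.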
* hit, by the source's call; u = inconclusive; x = no result given.

SMILES	T cruzi HTS	A1 apoptosis 2	INS-1E ATP HTS
Cc1ccc(S(=O)(=O)Nc2ccc3c(c2)C(=O)N([C@@H](C)CO)C[C@H](C)[C@H](CN(C)Cc2ccc(Cl)c(Cl)c2)O3)cc1	14*	-1	x
C[C@H]1CN([C@@H](C)CO)C(=O)c2cccc(NC(=O)Nc3ccccc3)c2O[C@@H]1CN(C)Cc1ccc(Oc2ccccc2)cc1	34	0	-27
C[C@@H]1CN([C@H](C)CO)C(=O)Cc2cc(NC(=O)Cc3cn(C)c4ccccc34)ccc2O[C@@H]1CN(C)S(=O)(=O)c1ccc(Cl)cc1	67*	x	3
O=C(O)C1=C[C@H](c2ccc3c(c2)Cc2ccccc2-3)C[C@H](OCc2ccc(CO)cc2)O1	x	-4	x
COc1ccc(CN(C)C[C@@H]2OCCCC[C@H](C)Oc3ccc(NS(=O)(=O)c4ccc(Cl)cc4)cc3C(=O)N([C@@H](C)CO)C[C@@H]2C)cc1	x	0	x
C[C@H](CO)N1C[C@H](C)[C@H](CN(C)Cc2cccc(C(F)(F)F)c2)Oc2ncc(-c3cc4ccccc4o3)cc2C1=O	90*	x	x
O=C(CCCCCCC(=O)Nc1ccccc1O)N/N=C/c1ccc([N+](=O)[O-])s1	89*	-2	-36
C[C@@H]1CN([C@H](C)CO)C(=O)c2cccc(NS(=O)(=O)c3ccc(F)cc3)c2O[C@H]1CN(C)Cc1ccc(C(=O)Nc2ccccc2N)cc1	41	1	5
C[C@@H]1CN([C@H](C)CO)C(=O)Cc2cc(NC(=O)Nc3ccc4c(c3)OCO4)ccc2O[C@@H]1CN(C)Cc1ccc2c(c1)OCO2	22	0	-14
C[C@H](CO)N1C[C@H](C)[C@H](CN(C)C(=O)Nc2ccc3c(c2)OCO3)Oc2ncc(C#Cc3ccc(C(F)(F)F)cc3)cc2C1=O	83*	0	x
[N-]=[N+]=NCc1ccccc1C[C@]1(C(=O)NCC(O)CO)N=C(c2ccc(OCCCO)cc2)O[C@H]1c1ccccc1 (stereo not given in full)	x	-1	x
O=C(O)CCCCCC(=O)N/N=C/c1ccc[nH]1	-2	x	10
O=C(NO)c1cccc(C(=O)N/N=C/c2ccoc2)c1	-23	0	1
CN(C)c1ccc(/C=N/NC(=O)CCCCCCC(=O)Nc2ccccc2O)cc1	10	-1	-3
Cc1ccc(S(=O)(=O)N[C@@H](Cc2ccccc2)C(=O)NCCN=[N+]=[N-])cc1	x	1	x
COc1ccc(NC(=O)N(C)C[C@@H]2Oc3ncc(C#CC(C)(C)O)cc3C(=O)N([C@H](C)CO)C[C@@H]2C)cc1	-5	-1	x
C[C@@H]1CN([C@H](C)CO)C(=O)Cc2cc(NC(=O)Nc3ccc(C(F)(F)F)cc3)ccc2O[C@H]1CN(C)Cc1ccncc1	-10	1	16
C[C@H](CO)N1C[C@H](C)[C@H](CN(C)Cc2ccc(Oc3ccccc3)cc2)Oc2ccc(NC(=O)Nc3ccccc3)cc2CC1=O	0	x	-10
O=C(N/N=C/[C@H](O)[C@H](O)[C@@H](O)[C@@H](O)CO)c1ccccc1O	-8	0	-6
C[C@@H]1CCCCO[C@H](CN(C)C(=O)Nc2ccc(F)cc2)[C@H](C)CN([C@H](C)CO)C(=O)c2cc(NS(=O)(=O)c3ccc(Cl)cc3)ccc2O1	x	1	x
O=C(O)CCCCCCC(=O)N/N=C/c1ccc[nH]1	-36	x	-2
C[C@@H]1CN([C@H](C)CO)C(=O)c2cccc(NC(=O)NC3CCCCC3)c2O[C@@H]1CN(C)Cc1ccc(C(=O)Nc2ccccc2N)cc1	67*	1	17
COc1ccc(S(=O)(=O)Nc2ccc3c(c2)C(=O)N([C@H](C)CO)C[C@H](C)[C@@H](CN(C)C)OCCCC[C@@H](C)O3)cc1	-6	x	6
C[C@@H]1CN([C@@H](C)CO)C(=O)c2cccc(NC(=O)c3ccncc3)c2O[C@H]1CN(C)C(=O)NC1CCCCC1	-26	0	17
C[C@H]1CN([C@@H](C)CO)C(=O)c2cccc(NC(=O)Nc3cccc4ccccc34)c2O[C@H]1CN(C)Cc1ccc(C(=O)Nc2ccccc2N)cc1	68*	1	-10
SMILES	T cruzi HTS	A1 apoptosis 2	INS-1E ATP HTS
C[C@H](CO)N1C[C@H](C)[C@H](CN(C)S(=O)(=O)c2ccccc2)Oc2ncc(C#Cc3cccc(F)c3)cc2C1=O	47	0	x
O=C1N(CCS(=O)(=O)c2ccccc2)Cc2ccccc2[C@@H]2OC(c3ccc(OCCCO)cc3)=N[C@]12Cc1ccccc1	x	-1	x
C[C@H](CO)N1C[C@H](C)[C@H](CN(C)S(=O)(=O)c2ccccc2)OCCCC[C@H](C)Oc2ccc(NC(=O)Nc3ccc(C(F)(F)F)cc3)cc2C1=O	x	0	x
Cc1ccc(S(=O)(=O)Nc2ccc3c(c2)CC(=O)N([C@H](C)CO)C[C@H](C)[C@H](CN(C)Cc2ccc(C(F)(F)F)cc2)O3)cc1	34	x	-6
Cc1ccc(S(=O)(=O)N(C)C[C@H]2Oc3ccc(NC(=O)Nc4ccc(C(F)(F)F)cc4)cc3C(=O)N([C@@H](C)CO)C[C@H]2C)cc1	64*	0	-36
COc1ccc(Br)cc1/C=N/NC(=O)c1ccc(C(=O)NO)cc1	-3	1	16
Cc1noc(C)c1S(=O)(=O)Nc1ccc2c(c1)C(=O)N([C@H](C)CO)C[C@H](C)[C@H](CN(C)C(=O)Nc1ccc(C(F)(F)F)cc1)OCCCC[C@@H](C)O2	58*	x	4
Cc1ccc(S(=O)(=O)N(C)C[C@H]2Oc3ccc(NS(=O)(=O)c4ccc(Cl)cc4)cc3CC(=O)N([C@@H](C)CO)C[C@H]2C)cc1	u	1	-18
C[C@H]1CN([C@@H](C)CO)C(=O)Cc2cc(NS(=O)(=O)c3ccc(Cl)cc3)ccc2O[C@H]1CN(C)Cc1ccc(C(=O)Nc2ccccc2N)cc1	66*	1	21
C[C@H](CO)N1C[C@H](C)[C@@H](CN(C)S(=O)(=O)c2ccc(Cl)cc2)Oc2c(NC(=O)Nc3ccccc3)cccc2C1=O	68*	0	1
O=C(CCCCCCC(=O)Nc1ccccc1O)N/N=C/c1c(O)ccc2ccccc12	38	x	7
C[C@H](CO)N1C[C@H](C)[C@H](CN(C)Cc2ccccc2)Oc2ccc(NC(=O)Nc3ccc(C(F)(F)F)cc3)cc2C1=O	32*	x	x
C[C@H](CO)N1C[C@H](C)[C@H](CN(C)C(=O)Nc2cccc3ccccc23)Oc2c(NC(=O)Nc3ccc(C(F)(F)F)cc3)cccc2C1=O	66*	x	-14
O=C(N/N=C/c1cccnc1Br)c1ccccc1O	-13	x	-30
C[C@@H]1CN([C@@H](C)CO)C(=O)c2cc(NS(=O)(=O)c3ccc(F)cc3)ccc2O[C@H]1CN(C)S(=O)(=O)c1ccccc1	7	-1	-10
